Experimental data gathered from unrelated publications.
Read-out: cell growth or viability

N=C(N/N=C/c1ccc(Oc2ccccc2)cc1)N/N=C/c1ccc(Oc2ccccc2)cc1
IC50 (L6; resazurin; 70 h): 4.44 µM

COc1cc2nc(N3CCN(C(=O)c4ccco4)CC3)nc(N)c2cc1OC
IC50 (HNE1; MTT; 48 h): 41.6 µM

O=C1CCN2C(=O)CCC2C(=O)Nc2ccccc21 (centres unmarked)
IC50 (L6): > 390 µM

CO[C@]12C[C@@H](COC(=O)c3cncc(Br)c3)CN(C)[C@@H]1Cc1cn(C)c3cccc2c13
IC50 (HK-1; MTT; 48 h): 5.99 µM

O=C1CCN2C(=O)c3ccccc3C2C(=O)Nc2cc(F)ccc21 (centres unmarked)
IC50 (L6): > 300 µM

CC(C)c1ccccc1[C@@H]1CCCN1C1CC2(CCN(c3ccc(C(=O)NS(=O)(=O)c4ccc(NC[C@H]5CC[C@](C)(O)CC5)c([N+](=O)[O-])c4)c(Oc4cnc5[nH]ccc5c4)c3)CC2)C1
IC50 (RS4-11; ATP luminescence; 48 h): 0.00056 µM

CN1C(=O)C2c3ccccc3C(=O)N2CCC(=O)c2ccccc21 (centres unmarked)
IC50 (L6): > 300 µM

Cc1cc(/C=C/C#N)cc(C)c1Nc1ccnc(Nc2ccc(C#N)cc2)n1
IC50 (HNE1; MTT; 48 h): 14.1 µM

COc1cc2c3c(n(CCCn4ccnc4)c(=O)c2cc1OC)-c1nc2c(cc1C3=O)OCO2
IC50 (RS4-11; MTS; 72 h): 0.12 µM

C=C(F)C(=O)N1CCN(c2nc(OC[C@@H]3CCCN3C)nc3c2CCN(c2cccc4cccc(Cl)c24)C3)C[C@@H]1CC#N
IC50 (KYSE-410; ATP luminescence): 3.07 µM

O=C1CCC(N2Cc3c(C#CC4CCN(C(=O)[C@H]5CC[C@H](NC(=O)[C@H]6NC7(CCCCC7)[C@]7(C(=O)Nc8cc(Cl)ccc87)[C@H]6c6cccc(Cl)c6F)CC5)CC4)cccc3C2=O)C(=O)N1 (some centres unmarked)
IC50 (RS4-11): 0.062 µM

C=CC(=O)N1CCN(c2nc(=O)n(-c3c(C)ccnc3C(C)C)c3nc(-c4c(O)cccc4F)c(F)cc23)[C@@H](C)C1
IC50 (KYSE-410; ATP luminescence): 0.0676 µM

CO/N=C1/CCN2C(=O)c3ccccc3C2C(=O)Nc2ccccc21 (centres unmarked)
IC50 (L6): > 300 µM

CCNCCCn1c2c(c3cc(OC)c(OC)cc3c1=O)C(=O)c1cc3c(nc1-2)OCO3
IC50 (RS4-11; MTS; 72 h): 0.038 µM

COc1cc2nc(N3CCN(C(=O)C4COc5ccccc5O4)CC3)nc(N)c2cc1OC (centres unmarked)
IC50 (HK-1; MTT; 48 h): 31.7 µM

N=C(NN=Cc1ccc(OC(F)F)cc1)NN=Cc1ccc(OC(F)F)cc1
IC50 (L6; resazurin; 70 h): 13.4 µM

CC(C)C[C@@H]1NC(=O)CNC(=O)[C@H](CC(N)=O)NC(=O)[C@H](CCCNC(=N)N)NC(=O)[C@H]([C@@H](C)O)NC(=O)[C@@H]2CSSC[C@@H]3NC(=O)[C@H]([C@@H](C)O)NC(=O)CNC(=O)CNC(=O)[C@H](C(C)C)NC(=O)[C@@H]4CSSC[C@H](NC(=O)[C@H]([C@@H](C)O)NC(=O)[C@H](CSSC[C@H](NC(=O)[C@H](C(C)C)NC(=O)[C@@H]5CCCN5C1=O)C(=O)NCC(=O)N[C@@H](CCC(=O)O)C(=O)N[C@@H]([C@@H](C)O)C(=O)N4)NC(=O)CNC(=O)[C@@H]1CCCN1C(=O)[C@H]([C@@H](C)O)NC(=O)[C@H](CC(N)=O)NC3=O)C(=O)N[C@@H](CO)C(=O)N[C@@H](Cc1c[nH]c3ccccc13)C(=O)N1CCC[C@H]1C(=O)N[C@@H](C(C)C)C(=O)N2
IC50 (Sf9; MTT; 24 h): 2.8 µM

N=C(N/N=C/c1ccc(Oc2ccc(Cl)cc2)cc1)N/N=C/c1ccc(Oc2ccc(Cl)cc2)cc1
IC50 (L6; resazurin; 70 h): 3.18 µM

COc1cc2c3c(n(CCCN4CCOCC4)c(=O)c2cc1OC)-c1nc2c(cc1C3=O)OCO2
IC50 (RS4-11; MTS; 72 h): 0.283 µM

N=C(NN=Cc1ccc(N2CCOCC2)cc1)NN=Cc1ccc(N2CCOCC2)cc1
IC50 (L6; resazurin; 70 h): 2.3 µM

C=CC(=O)Nc1cc(Nc2nccc(-c3cn(C)c4ccccc34)n2)c(OC)cc1N(C)CCN(C)C
IC50 (NCI-H460; 72 h): 5.38 µM

O=C1Nc2ccccc2C2(O)CCN3C12c1ccccc1S3(=O)=O (centres unmarked)
IC50 (L6): > 290 µM

N=C(NN=CCc1ccc(OC(F)(F)F)cc1)NN=CCc1ccc(OC(F)(F)F)cc1
IC50 (L6; resazurin; 70 h): 4.02 µM
